In ChEMBL document CHEMBL1141660, “Synthesis and antimycobacterial evaluation of substituted pyrazinecarboxamides” (Eur J Med Chem, 2008):
Values after ≈ are worked out from the molar mass of the structure shown.

Key:
[1] = Inhibition of photosynthetic electron transport in Spinacia oleracea chloroplasts assessed as photoreduction of 2,6-dicholorophenol-indophenol measured by decrease in oxygen evolution rate; type: functional
In short: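 Chloroplast suspension (chlorophyll 30 mg/L) in 0.02 mol/L phosphate buffer, pH 7.2, with 0.4 mol/L sucrose, 0.005 mol/L MgCl2 and 0.015 mol/L NaCl. Samples were lit by a halogen lamp (~100 W/m², 10 cm, 4-cm water filter) at 22 °C. Electron transport was followed as DCPIP photoreduction. IC50 is the molar concentration halving oxygen evolution versus the untreated control.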

Chlorella vulgaris [2] = assay: Antialagal activity against Chlorella vulgaris Beji assessed as reduction in chlorophyll content after 7 days at 0.83 to 100 umol/L; type: functional; parameters: scale not given: the % may be the effect or the level left
In short: (§1)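 Chlorella cultures with compound added from DMSO (final ≤0.25%), against controls carrying the same DMSO level. Chlorophyll content was read relative to the control. Results are given either as IC50 (concentration giving a 50% drop in chlorophyll) or as percent of control across the 0.83–100 concentration range, with S.D.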

[3] = tested on: Mycobacterium tuberculosis; assay: Antimicrobial activity against Mycobacterium tuberculosis H37Rv ATCC 27294 at 6.25 ug/mL by microplate alamar blue assay; type: functional
Chlorella vulgaris [4] = assay: Antialagal activity against Chlorella vulgaris Beji assessed as reduction in chlorophyll content after 7 days; type: functional, organism-based; conditions: 168 h; in short: as §1
Vero = assay: Cytotoxicity against african green monkey Vero cells after 72 hrs by MTT assay; type: cell-based; conditions: Chlorocebus sabaeus
In short: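 Secondary screen in VERO cells. Viability was read with the CellTiter 96 non-radioactive cell proliferation assay.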

[5] = tested on: Mycobacterium tuberculosis; assay: Antimicrobial activity against Mycobacterium tuberculosis H37Rv ATCC 27294 by microplate alamar blue assay; type: functional
[6] = Selectivity index, ratio of MIC Mycobacterium tuberculosis H37Rv ATCC 27294 to IC50 for african green monkey Vero cells; type: functional
[7] = tested on: Trichophyton mentagrophytes; assay: Antifungal activity against Trichophyton mentagrophytes after 120 hrs; type: functional
[8] = tested on: Trichophyton mentagrophytes; assay: Antifungal activity against Trichophyton mentagrophytes after 72 hrs; type: functional

SMILES	IC50 [1]	Activity (Chlorella vulgaris [2])	inhibition at 6.25 µg/mL [3]	IC50 (Chlorella vulgaris [4])	IC50 (Vero)	MIC [5]	Ratio [6]	MIC [7]	MIC [8]
Cc1ccc(NC(=O)c2cnc(C(C)(C)C)c(Cl)n2)cc1	73 µM	92.9%	0%						
Cc1ccc(NC(=O)c2cnccn2)cc1	1480 µM		86%	70.9 µM					
O=C(Nc1cc(O)ccc1Cl)c1cncc(Cl)n1	624 µM	103%	15%						
CC(C)(C)c1ncc(C(=O)Nc2ccc(F)cc2)nc1Cl	103 µM	101.6%	15%						
CC(C)(C)c1ncc(C(=O)Nc2cccc(C(F)(F)F)c2)nc1Cl	173 µM	90.1%	95%		> 10 µg/mL	3.13 µg/mL (≈ 8.75 µM)	>3.2		
O=C(Nc1ccc(F)cc1)c1cncc(Cl)n1	384 µM		44%	32.3 µM					
O=C(Nc1cccc(C(F)(F)F)c1)c1cncc(Cl)n1	229 µM		77%	12.1 µM					
Cc1ccc(NC(=O)c2cncc(Cl)n2)cc1	1520 µM		71%	37.4 µM					
CC(C)(C)c1cnc(C(=O)Nc2cc(O)ccc2Cl)cn1		122%	0%						
CC(C)(C)c1cnc(C(=O)Nc2ccc(F)cc2)cn1	524 µM	94.5%	25%						
O=C(Nc1cc(O)ccc1Cl)c1cnccn1	722 µM	97.1%	0%						
O=C(Nc1ccc(F)cc1)c1cnccn1	480 µM	89.9%	0%						
O=C(Nc1ccccc1C(F)(F)F)c1cnccn1	376 µM	91.7%	31%						
CC(C)(C)c1cnc(C(=O)Nc2ccccc2C(F)(F)F)cn1	55 µM		7%	32.9 µM					
Cc1ccc(NC(=O)c2cnc(C(C)(C)C)cn2)cc1	164 µM	91.8%	61%						
O=C(Nc1cccc(C(F)(F)F)c1)c1cnccn1	130 µM	91.5%	99%		> 62.5 µg/mL	6.25 µg/mL (≈ 23.4 µM)	>10		
CC(C)(C)c1ncc(C(=O)Nc2ccccc2C(F)(F)F)nc1Cl	205 µM	94.4%	6%						
O=C(Nc1ccccc1C(F)(F)F)c1cncc(Cl)n1	557 µM	87.8%	26%						
CC(C)(C)c1ncc(C(=O)Nc2cc(O)ccc2Cl)nc1Cl	625 µM	98%	0%						
CC(C)(C)c1cnc(C(=O)Nc2cccc(C(F)(F)F)c2)cn1	283 µM	85.2%	23%					62.5 µM (≈ 20.2 µg/mL)	62.5 µM (≈ 20.2 µg/mL)
CN(C)C(=O)Nc1ccc(Cl)c(Cl)c1 [DCMU]	1.9 µM			7.3 µM					
NC(=O)c1cnccn1 [PYRAZINAMIDE]						12.5 µg/mL (≈ 102 µM)			
